The test system of assay [1] is Escherichia coli. The experiment in a line: Inhibition of C-terminal YFP-fused Escherichia coli FtsZ cloned in Escherichia coli envA1 assessed as mislocalization of protein throughout cell at 120 uM after 30 to 60 mins by fluorescence microscopic analysis. The procedure, abridged:
(§1)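 envA1 carrying arabinose-inducible pFtsZ-YFP grown in LB with 20 µg/mL chloramphenicol at 37 °C to OD600 ~0.2, then induced with 0.4% L-arabinose for 30 min. Cells washed in PBS/tetracycline and resuspended in LB. 1 mL aliquots treated in 1% MeOH or 1% DMSO for 30 or 60 min. Imaged by confocal fluorescence (ex 488, em 558) plus DIC, 100× objective.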

For assay [2], the target named is T1, Cell division protein FtsZ (Bacillus subtilis) (UniProt A5Z1V5).
T1 sequence (whole entry): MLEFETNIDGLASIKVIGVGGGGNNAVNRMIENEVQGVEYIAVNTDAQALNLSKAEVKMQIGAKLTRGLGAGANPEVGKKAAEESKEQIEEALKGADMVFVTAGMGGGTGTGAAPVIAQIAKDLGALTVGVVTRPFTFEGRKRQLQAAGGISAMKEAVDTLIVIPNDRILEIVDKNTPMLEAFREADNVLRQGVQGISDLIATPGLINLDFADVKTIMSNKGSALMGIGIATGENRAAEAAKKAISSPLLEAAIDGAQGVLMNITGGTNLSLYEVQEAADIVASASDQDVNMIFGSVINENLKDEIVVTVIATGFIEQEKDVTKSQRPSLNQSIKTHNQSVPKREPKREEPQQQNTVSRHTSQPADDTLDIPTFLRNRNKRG
The experiment in a line: Inhibition of Bacillus subtilis SU570 GFP-fused FtsZ assessed as perturbation of Z-ring formation at 12 uM after 60 mins by fluorescence microscopic analysis.

Assay [3] concerns the target T2, Cell division protein FtsZ (Staphylococcus aureus, UniProt P0A031).
T2 sequence (P0A031 whole entry): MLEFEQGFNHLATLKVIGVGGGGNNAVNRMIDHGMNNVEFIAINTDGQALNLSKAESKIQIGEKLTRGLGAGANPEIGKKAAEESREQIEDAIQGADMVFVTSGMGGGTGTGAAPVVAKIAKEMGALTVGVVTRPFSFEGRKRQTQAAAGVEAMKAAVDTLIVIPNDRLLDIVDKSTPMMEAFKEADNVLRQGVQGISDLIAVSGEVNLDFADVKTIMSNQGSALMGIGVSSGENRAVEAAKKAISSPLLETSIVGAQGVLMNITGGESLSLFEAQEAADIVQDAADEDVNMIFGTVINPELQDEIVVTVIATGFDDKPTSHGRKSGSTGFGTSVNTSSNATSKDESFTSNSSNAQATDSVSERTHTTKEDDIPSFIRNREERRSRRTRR
The experiment in a line: Inhibition of recombinant Staphylococcus aureus FtsZ GTPase activity expressed in Escherichia coli BL21 (DE3) assessed as production of inorganic phosphate after 20 mins by malachite green-phosphomolybdate colorimetric assay. Put shortly: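 SaFtsZ (recombinant; stored at −80 °C in 50 mM Tris pH 7.4, 50 mM KCl, 1 mM EDTA, 10% glycerol), 6 µM, with 0.25 mM GTP in 50 mM MES pH 6.0, 100 mM KCl, 5 mM MgCl₂. Run 20 min at 30 °C with serially diluted inhibitor. Pi read at 635 nm against a standard curve to give IC₅₀. DMSO control up to 8%.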

The target in assay [4] is T1, Cell division protein FtsZ (Bacillus subtilis). The experiment in a line: Displacement of mant-GTP from Bacillus subtilis FtsZ by fluorescence anisotropy analysis. Put shortly: (§2)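 Nucleotide-free B. subtilis FtsZ (380 nM) with mant-GTP (500 nM), titrated with competitor. Displacement read as the change in fluorescence anisotropy and fit by least squares to a simple competition model. GTP (150 µM) served as the displacement control.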
A general note: Polarisation of emitted light reports the rotation of a fluorescent probe.

In assay [5] the test system is Escherichia coli. The experiment in a line: Inhibition of recombinant Escherichia coli FtsZ GTPase activity expressed in Escherichia coli BL21 (DE3) assessed as production of inorganic phosphate up to 600 uM after 10 mins by malachite green-phosphomolybdate colorimetric assay in presence of triton X-100. Put shortly:
(§3)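 Recombinant EcFtsZ, purified by ammonium sulfate precipitation, ion exchange and gel filtration, used at 2 µM with 0.25 mM GTP in 50 mM MES pH 6.0, 100 mM KCl, 5 mM MgCl2. Incubated 10 min at 23 °C with serially diluted inhibitor. Pi read at 635 nm by malachite green-phosphomolybdate against a standard curve to give IC50. Triton X-100 at 0.01% where stated.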

The nature of assay [6]: Inhibition of recombinant Escherichia coli FtsZ GTPase activity expressed in Escherichia coli BL21 (DE3) assessed as production of inorganic phosphate after 10 mins by malachite green-phosphomolybdate colorimetric assay. Put shortly: as §3
Assay [7] has as its target T3, Cell division protein FtsZ (Bacillus subtilis, UniProt A5Z1V5).
T3 sequence (A5Z1V5 whole entry): T1 sequence (whole entry)
The experiment in a line: Inhibition of Bacillus subtilis FtsZ GTPase activity assessed as production of inorganic phosphate measured up to 60 mins by malachite green-phosphomolybdate colorimetric assay.

Assay [8] has as its system Escherichia coli. The experiment in a line: Antibacterial activity against Escherichia coli K12 C600 envA1 assessed as growth inhibition after 18 hrs by microbroth dilution method. The conditions noted are these: envA1, 18 h.
Assay [9] deals with Escherichia coli. The experiment in a line: Inhibition of C-terminal YFP-fused Escherichia coli FtsZ cloned in Escherichia coli envA1 assessed as protein dispersion in from of patches throughout cytoplasm at 340 uM after 30 to 60 mins by fluorescence microscopic analysis. The procedure, abridged: as §1
Assay [10] has as its target T1, Cell division protein FtsZ (Bacillus subtilis). The experiment in a line: Displacement of [3H]-GTP from Bacillus subtilis FtsZ assessed as equilibrium association constant by scintillation counting assay. The procedure, abridged: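 Nucleotide-free B. subtilis FtsZ (70 nM) incubated with 3H-GTP (100 nM) and competitor. FtsZ-bound label measured by co-sedimentation and scintillation counting. 3H-GTP binding constant determined separately. Data fit to a simple competition model.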
A general note: Loss of bound radioactivity is the signal in a displacement assay; it reports binding, not function.

Assay [11] addresses T4, Cell division protein FtsZ (Staphylococcus aureus) (UniProt P0A031).
T4 sequence (whole entry): T2 sequence (P0A031 whole entry)
The experiment in a line: Inhibition of recombinant Staphylococcus aureus FtsZ GTPase activity expressed in Escherichia coli BL21 (DE3) assessed as production of inorganic phosphate up to 600 uM after 20 mins by malachite green-phosphomolybdate colorimetric assay in presence of triton X-100. Put shortly:
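Recombinant SaFtsZ at 6 µM with 0.25 mM GTP in 50 mM MES pH 6.0, 100 mM KCl, 5 mM MgCl2, plus 0.01% Triton X-100. Incubated 20 min at 30 °C with serially diluted inhibitor. Pi measured at 635 nm by malachite green-phosphomolybdate against a standard curve.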

Assay [12] relates to Escherichia coli. The experiment in a line: Inhibition of C-terminal YFP-fused Escherichia coli FtsZ cloned in Escherichia coli envA1 assessed as Z ring formation at 340 uM after 30 to 60 mins by fluorescence microscopic analysis. The procedure, abridged:
as §1

In assay [13] the target is T1, Cell division protein FtsZ (Bacillus subtilis). The experiment in a line: Displacement of mant-GTP from Bacillus subtilis FtsZ assessed as equilibrium association constant by fluorescence anisotropy analysis. Put shortly: as §2
Assay [14] deals with Escherichia coli. The experiment in a line: Inhibition of C-terminal YFP-fused Escherichia coli FtsZ cloned in Escherichia coli envA1 assessed as mislocalization of protein in polar region at 4.9 uM after 30 to 60 mins by fluorescence microscopic analysis. Put shortly: as §1
The test system of assay [15] is Escherichia coli. The experiment in a line: Inhibition of C-terminal YFP-fused Escherichia coli FtsZ transformed in Escherichia coli envA1 assessed as Z ring formation at 125 uM after 30 to 60 mins by fluorescence microscopic analysis. Put shortly: as §1
The subject of assay [16] is Escherichia coli. The experiment in a line: Inhibition of C-terminal YFP-fused Escherichia coli FtsZ cloned in Escherichia coli envA1 assessed as protein dispersion in from of patches throughout cytoplasm at 125 uM after 30 to 60 mins by fluorescence microscopic analysis. The procedure, abridged:
as §1

Assay [17] has as its system Escherichia coli. The experiment in a line: Inhibition of C-terminal YFP-fused Escherichia coli FtsZ cloned in Escherichia coli envA1 assessed as mislocalization of protein throughout cell at 680 uM after 30 mins by fluorescence microscopic analysis. Put shortly: as §1
Assay [18] has as its system Escherichia coli. The experiment in a line: Inhibition of C-terminal RFP-fused Escherichia coli FtsZ cloned in Escherichia coli envA1 assessed as intact red fluorescent Z-ring formation at 680 uM after 30 to 60 mins by fluorescence microscopic analysis. The procedure, abridged:
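envA1 carrying arabinose-inducible pFtsZ-tdTomato (pFtsZ-RFP), induced and treated by the same protocol, 680 µM for 30 min. Red fluorescence imaged (ex 555, em 630) alongside the yellow channel and DIC at 30 and 60 min post induction.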

Results on 5 compounds are retold here after ChEMBL document CHEMBL2417459, “Chrysophaentins are competitive inhibitors of FtsZ and inhibit Z-ring formation in live bacteria” (Bioorg Med Chem, 2013).

Converted amounts (≈) assume the structure as drawn. The source made the active and inactive calls. The rule behind the calls is not given here.

As for `CCN(CC)CCNc1nc(/C=C/c2ccc(Cl)cc2)nc2cc3ccccc3cc12`, the inhibition result in the assay with Escherichia coli [1] was “Active”.
The IC50 is the concentration at which inhibition is half-maximal. Usually MIC50 stands for an inhibitory concentration at the 50% level, which refers to growth in some studies and to a panel of isolates in others. Consider `COc1cc(C/C=C(/Cl)Cc2cc(O)cc(O)c2)c(OC)cc1Cl`, for which the inhibition result (in [2]; in the assay on Escherichia coli [5]; in the assay on Escherichia coli [9]; in [11]; in the assay with Escherichia coli [12]) was “Active” in each case. Also, the IC50 in assay [3] came to 38 µM; in assay [6], 37 µM; in assay [7], 70 µM. The inhibition entry in [4] was “Dose-dependent effect”. Moreover, the MIC50 with Escherichia coli [8] came out at 84 µM (≈ 31 µg/mL). The Ka in assay [10] was found to be 0.87 ×10⁵ /M; in assay [13] it was 1.5 ×10⁵ /M.
On to `Oc1ccc(Cl)cc1Cc1cc(Cl)cc(Cc2cc(Cl)ccc2O)c1O`, for which, in the assay with Escherichia coli [14], the inhibition result is “Active”.
Turning to `Oc1cc(O)c2c(c1)C/C(Cl)=C\Cc1cc(c(Cl)cc1O)Oc1c(O)cc(cc1O)C/C(Cl)=C\Cc1cc(c(Cl)cc1O)O2`, the inhibition result (with Escherichia coli [15]; with Escherichia coli [5]; in assay [11]; with Escherichia coli [16]) was “Active” each time. Besides, the IC50 was found to be 67 µM in assay [3] and 9.9 µM in assay [6]. Moreover, the MIC50 in the assay on Escherichia coli [8] came out at 27 µM (≈ 18.3 µg/mL).
As for `COc1ccc2cc3[n+](cc2c1OC)CCc1cc2c(cc1-3)OCO2`, the inhibition entry with Escherichia coli [17] is “Active”. Besides, the inhibition entry in the assay with Escherichia coli [18] is “inactive”.
